# Assay results published in PubChem BioAssay AID2237 (Johns Hopkins Ion Channel Center, 2010).
# Out of some 310,000 compounds screened, about 1,500 (0.48%) were called active. The sample holds actives, similar compounds and a random draw of the others, so the mix is not that of the screen.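 Rule for the calls: active = B-score above 5 SD of library B-scores, and initial fluorescence ratio not above library mean plus 5 SD; inactive = the rest.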
# Target: Short transient receptor potential channel 4 (Mus musculus) (UniProt Q9QUQ5)
# Sequence (Q9QUQ5 whole entry, looked up): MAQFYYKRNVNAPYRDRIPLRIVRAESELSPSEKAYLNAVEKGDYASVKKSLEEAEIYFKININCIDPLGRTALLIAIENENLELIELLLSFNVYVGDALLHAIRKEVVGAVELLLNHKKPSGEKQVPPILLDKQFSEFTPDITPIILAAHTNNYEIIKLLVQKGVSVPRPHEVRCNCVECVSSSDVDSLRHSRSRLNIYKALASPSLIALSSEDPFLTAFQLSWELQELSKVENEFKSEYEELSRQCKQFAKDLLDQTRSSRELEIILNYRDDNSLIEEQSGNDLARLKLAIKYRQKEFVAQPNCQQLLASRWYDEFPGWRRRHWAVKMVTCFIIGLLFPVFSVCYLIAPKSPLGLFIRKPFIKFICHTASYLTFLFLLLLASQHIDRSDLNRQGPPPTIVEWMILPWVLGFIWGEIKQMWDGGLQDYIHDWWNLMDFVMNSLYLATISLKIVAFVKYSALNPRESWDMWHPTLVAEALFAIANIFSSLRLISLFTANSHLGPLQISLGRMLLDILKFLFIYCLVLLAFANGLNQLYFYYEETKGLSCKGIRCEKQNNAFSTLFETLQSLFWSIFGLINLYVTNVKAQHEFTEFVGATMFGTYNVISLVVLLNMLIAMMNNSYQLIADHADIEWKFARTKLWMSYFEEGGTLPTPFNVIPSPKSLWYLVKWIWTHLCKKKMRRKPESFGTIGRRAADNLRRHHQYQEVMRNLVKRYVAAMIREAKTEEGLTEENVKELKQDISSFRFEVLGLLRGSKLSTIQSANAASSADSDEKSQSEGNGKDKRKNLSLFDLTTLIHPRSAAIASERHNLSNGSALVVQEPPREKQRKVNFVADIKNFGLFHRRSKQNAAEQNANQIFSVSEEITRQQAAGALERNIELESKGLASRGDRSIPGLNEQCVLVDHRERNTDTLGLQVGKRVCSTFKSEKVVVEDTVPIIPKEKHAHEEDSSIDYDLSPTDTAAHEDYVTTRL
# Assay: activators of mouse TRPC4 channel, primary screen, Fluo4 calcium, HEK293 TRPC4beta/mu-opioid cells (AID 2237);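 for B-score: positive B-score marks a calcium rise read as TRPC4 activation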
# Settings: Fluo4 calcium fluorescence, at 10 µM; stronger effect = higher value
# Summary of the method: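 System: HEK293 cells stably co-expressing mouse TRPC4beta and mu-opioid receptor; Schedule: Fluo4 dye loading 45 min at room temperature, 110 s recording; Detection: Fluo4 fluorescence, kinetic; Evaluation: B-scored integrated calcium fluorescence ratio; Controls: buffer (low) and maximal DAMGO (high).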
row,SMILES,B-score
1,COc1ccc(-n2ncc3c(N4CCc5ccccc54)ncnc32)cc1,64 (active)
2,O=C(NCCc1ccccn1)c1ccc(COc2ccccc2)o1,120 (active)
3,CCN(CC)c1ccc(NC(=O)C2CCC(CNc3c(N4CCCC4)c(=O)c3=O)CC2)c(C)c1 (stereo unspecified),inactive
4,CCNS(=O)(=O)c1ccc(NC(=O)Nc2cccc(OC)c2)cc1,54 (active)
5,Cc1cc(C)cc(OCC(=O)NC(C)c2ccccc2)c1 (stereo unspecified),inactive
6,COc1ccc(NC(=O)CC2C(=O)NC3CCCCC3N2C(=O)c2ccc(F)cc2)cc1 (stereo unspecified),inactive
7,Cc1nc(CNS(=O)(=O)c2cccnc2)cs1,inactive
8,COc1cccc(CNC(=O)CCC2CCCN(Cc3ccc(OC(F)F)cc3)C2)c1 (stereo unspecified),inactive
9,CC(=O)c1ccc(S(=O)(=O)Nc2ccc(-c3ccc4nncn4n3)cc2)cc1,inactive
10,O=C(c1c(F)cccc1Cl)N1CCN(c2ccccn2)CC1,inactive
11,Cc1ccc(-c2nn(-c3ccccc3)cc2CN(Cc2ccccc2)C(=O)CCC(=O)O)o1,inactive
12,CCN1C(=O)[C@H]2[C@@H](c3ccc(-c4ccc(OC)cc4)cc3)N[C@@](Cc3ccccc3)(C(=O)OC)[C@H]2C1=O,inactive
13,CCOC(=O)c1cc(C)nc(S(C)(=O)=O)c1C#N,inactive
14,CC1CCCCN1S(=O)(=O)c1ccc(C(=O)Nc2nnc(-c3cccs3)o2)cc1 (stereo unspecified),74 (active)
15,CC(C)(C)S(=O)(=O)c1ccccc1-c1noc(-c2ccccc2)c1C(N)=O,inactive
16,CC(C)N(Cc1nnc(-c2ccc(Cl)cc2)o1)C(=O)C1=COCCO1,inactive
17,COc1ccc(-c2nn(-c3ccccc3)cc2C(=O)Nc2nc(CC(C)=O)ns2)cc1,inactive
18,CN(CC(=O)Nc1ccccc1Cl)C(=O)COc1cccc2c1OC(C)(C)C2,inactive
19,COc1ccc(CCN(C)C(=O)C2CCCN(Cc3ccc(OC)c(OC)c3)C2)cc1OC (stereo unspecified),inactive
20,CC(=O)c1nc2ccccc2n1Cc1ccccc1,inactive
21,Cc1ccc(S(=O)(=O)N2CCC(N3CCCCCC3)CC2)cc1,inactive
22,COc1ccc(N2CCN(C(=O)CCNC(=O)c3ccc(Br)cc3)CC2)cc1,inactive
23,OCCC1CN(Cc2ccccc2-c2ccco2)CCN1Cc1ccsc1 (stereo unspecified),44 (active)
24,CCOCCCNC(=O)C(=O)NCCCOCC,inactive

row,SMILES,B-score
1,Cc1ccc(CNC(=O)Cc2cn(C)c3ccccc23)cc1,inactive
2,CCCn1nc(C(=O)N2CCCc3ccccc32)c2ccccc2c1=O,inactive
3,CCN(c1ccccc1)S(=O)(=O)c1ccc2[nH]c(=O)[nH]c2c1,inactive
4,CCNS(=O)(=O)c1ccc(CCC(=O)N2CCN(c3ccc(OC)cc3)CC2)cc1,inactive
5,Cc1ccc(CNC(=O)c2c(-c3ccccc3)noc2C)cc1,inactive
6,CCc1cccc(C)c1NS(=O)(=O)c1cc(Br)cnc1N,inactive
7,CCOc1ccc(N(CC(=O)NCCc2ccc(OC)cc2)S(C)(=O)=O)cc1,inactive
8,Cc1ccc(OCC(=O)NCCCNC(=O)c2ccco2)cc1C,inactive
9,COc1ccc(C)cc1N(CC(=O)N1CCCC1)S(=O)(=O)c1ccccc1,inactive
10,OC(CNCc1ccc2c(c1)OCO2)COc1ccccc1 (stereo unspecified),inactive
11,COc1ccc(CCN2C(=O)C(C)=C(C)C2=O)cc1OC,inactive
12,COCCN1C(=O)N[C@@H](CCc2ccccc2)[C@H](C(C)=O)[C@H]1C,inactive
13,CN1C(CC(=O)Nc2ccc(Br)cc2)c2ccccc2CC1(C)C (stereo unspecified),109 (active)
14,Cc1ccc(C(=O)NCC(=O)OCC(=O)NC2CCCCCCC2)cc1,inactive
15,O=C(COc1cc(Cl)c(Cl)cc1Cl)NCCc1ccccn1,85 (active)
16,CCN1C(=O)C(C(=O)NC(C)c2ccccc2)C2CC1(C)Oc1ccccc12 (stereo unspecified),inactive
17,COc1cccc2cc(C(N)=O)/c(=N\NC(=O)c3ccccc3)oc12,inactive
18,CC(NC(=S)Nc1ccccc1)C(c1cccs1)N1CCOCC1 (stereo unspecified),inactive
19,Cc1cc(C)c2nc(N3CCC(C(=O)NCCN4CCOCC4)CC3)sc2c1,inactive
20,COc1ccc(-c2nc(CS(=O)(=O)CC(=O)NCc3cccc(Br)c3)c(C)o2)cc1,inactive
21,CC1(C)N=C(c2ccccn2)C(C)(C)N1O,inactive
22,COc1ccc(C(=O)NC(=S)NNC(=O)c2c(-c3ccccc3)noc2C)cc1,133 (active)
23,COc1cccc(CC2(CO)CCCN(Cc3nc(-c4cccs4)oc3C)C2)c1 (stereo unspecified),inactive
24,O=c1[nH]c(CN2CCN(S(=O)(=O)c3ccc4c(c3)OCCO4)CC2)nc2sc3c(c12)CCCC3,inactive

row,SMILES,B-score
1,Clc1ccc(COn2c(-c3ccc(Cl)cc3Cl)nc3ncccc32)cc1,80 (active)
2,CSCc1nnc(NC(=O)c2ccc(S(=O)(=O)N3CCCCC3C)cc2)o1 (stereo unspecified),inactive
3,S=C(Nc1ccc(Br)cc1)NC1CCN(Cc2ccccc2)CC1,inactive
4,C=CCc1ccc(OCCOc2cccc(/C=N/n3cnnc3)c2)c(OC)c1,inactive
5,COc1ccc(C2CC(c3ccc(Cl)cc3Cl)Nc3nc(N)nn32)cc1OC (stereo unspecified),inactive
6,CC1=C/C(=N\OS(=O)(=O)c2ccccc2)C=CC1=O,inactive
7,CC(C)Oc1c(Br)cc(Br)cc1/C=N/NC(N)=S,inactive
8,COC(=O)N/N=C/c1c[n+]([O-])c2ccccc2[n+]1[O-],inactive
9,O=C(Nc1ccc2sc3ccccc3c(=O)c2c1)c1ccccc1Cl,inactive
10,CCOC(=O)c1ccccc1NC(=O)c1c(N)n(C)c(=O)[nH]c1=O,inactive
11,C=C(C)CSc1nnc(-c2ccc(C)cc2)n1N,inactive
12,COc1ccc(CCN(C)CCN2C(=O)c3ccccc3C2=O)cc1OC,159 (active)
13,CCOc1ccc(OCc2ccc(C(=O)N(C)c3ccccc3)o2)cc1,inactive
14,Cc1ccnc(NC(=O)CCNS(=O)(=O)c2ccc(C)c(C)c2)c1,inactive
15,CC12CCC(C(=O)N(NC(=O)c3ccccc3O)C1=O)C2(C)C (stereo unspecified),inactive
16,COC(=O)c1sc(-c2ccc(C(C)(C)C)cc2)cc1NC(=O)/C=C/C(=O)O,inactive
17,COC(=O)c1cc(N2CCNCC2)nc2ccccc12,87 (active)
18,CC#CC[N+](C)(C)CCCCCC,inactive
19,COc1ccc(C(=O)NC(=S)NNC(=O)CCc2ccccc2)cc1,96 (active)
20,N[C@@H](Cc1ccccc1)C(=O)N1CCC(C(=O)NCC(=O)Nc2ccc(F)cc2)CC1,inactive
21,Cc1cc(NS(=O)(=O)c2ccc(NC(=O)C(C)Oc3cccc(C)c3C)cc2)nc(C)n1 (stereo unspecified),inactive
22,S=C(Nc1ccc(Br)cc1Cl)NC1CCN(Cc2ccccc2)CC1,57 (active)
23,COc1ccc(CNC(=O)c2ccc3oc(C(C)C)nc3c2)cc1,inactive
